{"source": "ChEMBL document CHEMBL1671853", "about": "“Decrease of atazanavir and lopinavir plasma concentrations in a boosted double human immunodeficiency virus protease inhibitor salvage regimen” (Antimicrob Agents Chemother, 2008)", "key": {"[1]": {"experiment": "Oral clearance in HIV-1 infected patient at 300 mg, po qd coadministered with 100 mg of ritonavir, po qd and NRTI", "assay_type": "ADME, organism-based", "settings": "human, in vivo", "procedure,_shortened": "(§1)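 Retrospective steady-state TDM data from HIV-1-infected adults (n = 17 per group, matched for sex, age, ethnicity and body weight), taken after at least 2 weeks on therapy. Plasma sampled before dosing and at 1, 2, 4, 6, 9, 12 and 24 h, with food of approximately 2,500 kJ (21% fat). Drug levels measured by validated LC-MS/MS; parameters from noncompartmental analysis; geometric means (90% CI).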"}, "[2]": {"experiment": "Half life in HIV-1 infected patient at 300 mg, po qd coadministered with 100 mg of ritonavir, po qd and NRTI", "assay_type": "ADME, organism-based", "settings": "human, in vivo", "procedure,_shortened": "as §1"}, "[3]": {"experiment": "AUC in HIV-1 infected patient at 300 mg, po qd coadministered with 100 mg of ritonavir, po qd and NRTI", "assay_type": "ADME, organism-based", "settings": "human, plasma", "procedure,_shortened": "as §1"}, "[4]": {"experiment": "Cmax in HIV-1 infected patient at 300 mg, po qd coadministered with 100 mg of ritonavir, po qd and NRTI", "assay_type": "ADME, organism-based", "design": "dose 300 mg, route oral", "settings": "human, in vivo", "procedure,_shortened": "as §1"}, "[5]": {"experiment": "Apparent oral clearance in HIV-1 infected patient at 300 mg, po qd coadministered with 400 mg, po bid and 100 mg, po bid of Lopinavir and ritonavir respectively", "assay_type": "ADME, organism-based", "settings": "human, in vivo", "procedure,_shortened": "as §1"}, "[6]": {"experiment": "Half life in HIV-1 infected patient at 300 mg, po qd coadministered with 400 mg, po bid and 100 mg, po bid of Lopinavir and ritonavir respectively", "assay_type": "ADME, organism-based", "settings": "human, in vivo", "procedure,_shortened": "as §1"}, "[7]": {"experiment": "AUC in HIV-1 infected patient at 300 mg, po qd coadministered with 400 mg, po bid and 100 mg, po bid of Lopinavir and ritonavir respectively", "assay_type": "ADME, organism-based", "settings": "human, plasma", "procedure,_shortened": "as §1"}, "[8]": {"experiment": "Cmax in HIV-1 infected patient at 300 mg, po qd coadministered with 400 mg, po bid and 100 mg, po bid of Lopinavir and ritonavir respectively", "assay_type": "ADME, organism-based", "design": "dose 300 mg, route oral", "settings": "human, in vivo", "procedure,_shortened": "as §1"}, "[9]": {"experiment": "Cmax in HIV-1 infected patient at 400 mg, po bid coadministered with 100 mg, po bid of ritonavir and NRTI", "assay_type": "ADME, organism-based", "design": "dose 400 mg, route oral", "settings": "human, in vivo", "procedure,_shortened": "(§2)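 HIV-1-infected adults on LPV-RTV gel capsules plus NRTI (n = 17, matched pairs) at steady state after at least 2 weeks of therapy, under a standardized routine TDM protocol with food of approximately 2,500 kJ (21% fat). Plasma sampled predose and at 1, 2, 4, 6, 9 and 12 h. Concentrations by validated LC-MS/MS; noncompartmental parameters given as geometric means (90% CI).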"}, "[10]": {"experiment": "AUC in HIV-1 infected patient at 400 mg, po bid coadministered with 100 mg, po bid of ritonavir and NRTI", "assay_type": "ADME, organism-based", "settings": "human, plasma", "procedure,_shortened": "as §2"}, "[11]": {"experiment": "Half life in HIV-1 infected patient at 400 mg, po bid coadministered with 100 mg, po bid of ritonavir and NRTI", "assay_type": "ADME, organism-based", "settings": "human, in vivo", "procedure,_shortened": "as §2"}, "[12]": {"experiment": "Apparent oral clearance in HIV-1 infected patient at 400 mg, po bid coadministered with 100 mg, po bid of ritonavir with NRTI", "assay_type": "ADME, organism-based", "settings": "human, in vivo", "procedure,_shortened": "as §2"}, "[13]": {"experiment": "Cmax in HIV-1 infected patient at 400 mg, po bid coadministered with 100 mg, po bid of ritonavir and 300 mg, po qd of atazanavir", "assay_type": "ADME, organism-based", "design": "dose 400 mg, route oral", "settings": "human, in vivo", "procedure,_shortened": "as §1"}, "[14]": {"experiment": "AUC in HIV-1 infected patient at 400 mg, po bid coadministered with 100 mg, po bid of ritonavir and 300 mg, po qd of atazanavir", "assay_type": "ADME, organism-based", "settings": "human, plasma", "procedure,_shortened": "as §1"}, "[15]": {"experiment": "Half life in HIV-1 infected patient at 400 mg, po bid coadministered with 100 mg, po bid of ritonavir and 300 mg, po qd of atazanavir", "assay_type": "ADME, organism-based", "settings": "human, in vivo", "procedure,_shortened": "as §1"}, "[16]": {"experiment": "Apparent oral clearance in HIV-1 infected patient at 400 mg, po bid coadministered with 100 mg, po bid of ritonavir and 300 mg, po qd of atazanavir", "assay_type": "ADME, organism-based", "settings": "human, in vivo", "procedure,_shortened": "as §1"}, "[17]": {"experiment": "AUC in HIV-1 infected patient at 100 mg, po bid coadministered with 400 mg, po bid of Lopinavir and 300 mg, po qd of atazanavir", "assay_type": "ADME, organism-based", "settings": "human, plasma", "procedure,_shortened": "as §1"}, "[18]": {"experiment": "Cmax in HIV-1 infected patient at 100 mg, po bid coadministered with 400 mg, po bid of Lopinavir and 300 mg, po qd of atazanavir", "assay_type": "ADME, organism-based", "design": "dose 100 mg, route oral", "settings": "human, in vivo", "procedure,_shortened": "as §1"}, "[19]": {"experiment": "Half life in HIV-1 infected patient at 100 mg, po bid coadministered with 300 mg, po qd of atazanavir and NRTI", "settings": "human, in vivo"}, "[20]": {"experiment": "Cmax in HIV-1 infected patient at 100 mg, po bid coadministered with 400 mg, po bid of Lopinavir and NRTI", "assay_type": "ADME, organism-based", "design": "dose 100 mg, route oral", "settings": "human, in vivo", "procedure,_shortened": "as §2"}, "[21]": {"experiment": "AUC in HIV-1 infected patient at 100 mg, po bid coadministered with 400 mg, po bid of Lopinavir and NRTI", "assay_type": "ADME, organism-based", "settings": "human, plasma", "procedure,_shortened": "as §2"}, "[22]": {"experiment": "Half life in HIV-1 infected patient at 100 mg, po bid coadministered with 400 mg, po bid of Lopinavir and NRTI", "settings": "human, in vivo"}, "[23]": {"system": "Homo sapiens", "experiment": "Apparent oral clearance in HIV-1 infected patient at 100 mg, po bid coadministered with 400 mg, po bid of Lopinavir and NRTI", "assay_type": "ADME, organism-based", "settings": "in vivo", "procedure,_shortened": "as §2"}, "[24]": {"experiment": "AUC in HIV-1 infected patient at 100 mg, po qd coadministered with 300 mg, po qd of atazanavir and NRTI", "settings": "human, plasma"}, "[25]": {"experiment": "Cmax in HIV-1 infected patient at 100 mg, po qd coadministered with 300 mg, po qd of atazanavir and NRTI", "settings": "human, in vivo"}, "[26]": {"system": "Homo sapiens", "experiment": "Apparent oral clearance in HIV-1 infected patient at 100 mg, po qd coadministered with 300 mg, po qd of atazanavir and NRTI", "settings": "in vivo"}}}
{"compound": "COC(=O)N[C@H](C(=O)N[C@@H](Cc1ccccc1)[C@@H](O)CN(Cc1ccc(-c2ccccn2)cc1)NC(=O)[C@@H](NC(=O)OC)C(C)(C)C)C(C)(C)C", "note": "[ATAZANAVIR]", "values": [{"measurement": "CL/F", "setting": "[1]", "result": 154, "unit": "mL/min"}, {"measurement": "half-life", "setting": "[2]", "result": 7.21, "unit": "h"}, {"measurement": "AUC", "setting": "[3]", "result": 30300, "unit": "ng·h/mL"}, {"measurement": "Cmax", "setting": "[4]", "result": 2740, "unit": "ng/mL"}, {"measurement": "CL/F", "setting": "[5]", "result": 185, "unit": "mL/min"}, {"measurement": "half-life", "setting": "[6]", "result": 7.79, "unit": "h"}, {"measurement": "AUC", "setting": "[7]", "result": 26400, "unit": "ng·h/mL"}, {"measurement": "Cmax", "setting": "[8]", "result": 2260, "unit": "ng/mL"}]}
{"compound": "Cc1cccc(C)c1OCC(=O)N[C@@H](Cc1ccccc1)[C@@H](O)C[C@H](Cc1ccccc1)NC(=O)[C@H](C(C)C)N1CCCNC1=O", "note": "[LOPINAVIR]", "values": [{"measurement": "Cmax", "setting": "[9]", "result": 6850, "unit": "ng/mL"}, {"measurement": "AUC", "setting": "[10]", "result": 59700, "unit": "ng·h/mL"}, {"measurement": "half-life", "setting": "[11]", "result": 8.21, "unit": "h"}, {"measurement": "CL/F", "setting": "[12]", "result": 99, "unit": "mL/min"}, {"measurement": "Cmax", "setting": "[13]", "result": 5250, "unit": "ng/mL"}, {"measurement": "AUC", "setting": "[14]", "result": 48500, "unit": "ng·h/mL"}, {"measurement": "half-life", "setting": "[15]", "result": 6.56, "unit": "h"}, {"measurement": "CL/F", "setting": "[16]", "result": 133, "unit": "mL/min"}]}
{"compound": "CC(C)c1nc(CN(C)C(=O)N[C@H](C(=O)N[C@@H](Cc2ccccc2)C[C@H](O)[C@H](Cc2ccccc2)NC(=O)OCc2cncs2)C(C)C)cs1", "note": "[RITONAVIR]", "values": [{"measurement": "AUC", "setting": "[17]", "result": 3290, "unit": "ng·h/mL"}, {"measurement": "Cmax", "setting": "[18]", "result": 468, "unit": "ng/mL"}, {"measurement": "half-life", "setting": "[19]", "result": 4.58, "unit": "h"}, {"measurement": "Cmax", "setting": "[20]", "result": 525, "unit": "ng/mL"}, {"measurement": "AUC", "setting": "[21]", "result": 3580, "unit": "ng·h/mL"}, {"measurement": "half-life", "setting": "[22]", "result": 4.03, "unit": "h"}, {"measurement": "CL/F", "setting": "[23]", "result": 440, "unit": "mL/min"}, {"measurement": "AUC", "setting": "[24]", "result": 7770, "unit": "ng·h/mL"}, {"measurement": "Cmax", "setting": "[25]", "result": 869, "unit": "ng/mL"}, {"measurement": "CL/F", "setting": "[26]", "result": 199, "unit": "mL/min"}]}
